Assay outcomes (PubChem BioAssay)
Rows were chosen to be rich in hits. Some 4.3% of all compounds tested hit in one or more screens of this group.
Yeast life ext = extends the lifespan of yeast; 130,000 tested, 0.68% active; S. cerevisiae growth with nicotinamide, OD615; deaD strain in restrictive glucose medium; AID 775; inhibition of the nicotinamide effect, % at 10 µM;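 active means inhibition above a set limit, placed 3 SD over the median of all compounds, cut at about 26% in these data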;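 further: 0% = nicotinamide-treated wells and 100% = cells grown without nicotinamide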
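Assay system: engineered S. cerevisiae DeaD replicative-lifespan strain, galactose-grown log-phase cells; Buffer or medium: CSMM-D glucose medium, restrictive; Probe or stimulus: nicotinamide 1.5 mM; Compound: single dose 10 µM compound, 0.25% DMSO; Schedule: 4 h preincubation then 48 h treatment at 30 °C; Technique: OD615 measurement.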
RAM network inh = inhibitors of the yeast RAM network | S. cerevisiae dse1pr::URA3 reporter, 5-FOA growth OD615, 2 d; analog-sensitive cbk1-as2 kinase mutant strain | 190,000 tested, 1.8% active | AID 868 | inhibition, % at 50 µM;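 active means inhibition above a set limit, 3 SD over mean compound inhibition, cut at about 8.4% in these data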;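 further: 0% = DMSO-only wells with no growth and 100% = 10 µM 1-NA-PP1 full growth; inhibition rescues growth on 5-FOA so higher OD means more RAM inhibition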
BB579 growth dn = chemicals that inhibit yeast BB579 growth in restrictive medium (lifespan-shortening candidates); inhibition, % at 10 µM; S. cerevisiae BB579 growth, OD615, 48 h; 140,000 tested, 0.51% active;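 active means inhibition above a set limit, 3 SD over the mean compound inhibition, cut at about 44% in these data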
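Assay system – yeast BB579 (DeaD) · Dosing – single compound dose of 10 µM, 0.25% DMSO final · Detection – OD615 turbidity measurement · Buffer or medium – CSMM-D restrictive synthetic medium containing dextrose (glucose) · Benchmarks – positive control amphotericin B 10 µg/mL · Incubation – 48 h exposure, 30 °C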
WT yeast gro inh = growth inhibition of WT yeast, mitochondrial fusion screen; mitochondrial fusion phenotypic screen, WT strain; inhibition, % at 10 µM; 190,000 tested, 2.1% active; AID 1362; in the data active means inhibition above about 58%; tested in S. cerevisiae
* hit, by the source's call; / = no result given.

SMILES | Yeast life ext | RAM network inh | BB579 growth dn | WT yeast gro inh
O=C(OCn1ncc(Br)c(Br)c1=O)c1ccccc1Cl | 23.0 | 2.0 | 72.8* | 80.3
Cc1ccc(-c2csc3ncnc(Nc4ccc(N5CCOCC5)cc4)c23)cc1 | -10.5 | 2.0 | -36.3 | 64.0*
C=CCNCCOCCOc1ccc(Cl)cc1C(C)(C)C | 3.5 | 4.3 | -52.7 | 35.8
CC1CCCCC1NC(=O)/C(C#N)=C/c1ccccc1F (centres undefined) | 63.1* | -1.5 | -24.6 | 72.6*
COc1ccc(N/C=C/C(=O)c2sc(-c3ccccc3)nc2C)cc1 | -10.6 | 9.5* | -41.7 | 23.1
Nc1nc(SCC(=O)Nc2ccc3c(c2)OCO3)n[nH]1 | / | 1.0 | / | -0.1
CCOC(=O)c1cc(C#N)c(Oc2ccc(F)cc2)nc1-c1ccccc1 | -5.3 | 7.9 | -55.7 | 3.8
COc1cc(/C(C)=N/NC(=O)Cc2c(C)[nH][nH]c2=O)ccc1O | -6.6 | 1.9 | -24.5 | 5.3
CN(C)CCCOc1nc2c(c(=O)n(C)c(=O)n2C)n1C | / | 3.2 | -15.5 | -3.4
O=C(CCNC(=O)Cn1ccc2ccccc2c1=O)NCCN1CCN(c2cccc(Cl)c2)CC1 | -6.0 | -0.3 | -21.7 | 0.4
CCCCCC1CC(CC(=O)NC(=S)Nc2ccccc2Cl)C(=O)O1 (centres undefined) | / | 3.6 | / | 61.0*
Cc1cc(=O)n(CC(=O)Nc2cc(Cl)ccc2C)c(C(C)C)n1 | / | 0.4 | / | 5.1
CC(C)N1C2OC(C3OC4C(O3)N(C(C)C)S(=O)(=O)N4C(C)C)OC2N(C(C)C)S1(=O)=O (centres undefined) | -4.4 | 0.9 | -6.5 | 62.8*
Cn1c(O)c(N=NC(=O)c2cccc(S(=O)(=O)N3CCCCC3)c2)c2ccccc21 | 2.9 | 8.9* | -37.4 | -3.2
Cc1cc(C)c2nc(-c3ccccn3)cc(C(=O)NCc3ccc(S(N)(=O)=O)cc3)c2c1 | / | -0.2 | / | 7.3
CC1CCN(CC(=O)Nc2ccc(Cl)cc2[N+](=O)[O-])CC1 | / | 0.0 | / | 12.3
CSc1ncccc1C(=O)NC(C)C1CC2CCC1C2 (centres undefined) | / | -1.2 | / | -12.6
CCOc1ccc(NC(=O)c2nnn(CC(=O)Nc3ccccc3OCC)c2N)cc1 | 0.6 | 4.7 | -38.4 | 16.3
O=C(O)Cc1cn(Cc2cccc(Cl)c2)c2ccccc12 | / | -0.9 | / | -1.2
C=CCn1c(=S)[nH]c2scc(-c3ccc(C)o3)c2c1=O | / | 5.2 | / | 65.3*
Cc1nn(-c2ccccc2)c2sc(C(=O)O)cc12 | -26.1 | -0.4 | 50.0* | 7.4
CCSc1nc2ccccc2n1C(=O)/C=C/c1ccc(OC)c(OC)c1 | 6.1 | 10.1* | -39.8 | -5.1
O=[N+]([O-])c1ccc(N/N=C/c2c[nH]c3ccccc23)cc1 | -2.2 | 2.4 | -45.3 | 87.2*
CC1CCCC(NC(=S)NC(=O)c2cncc(Br)c2)C1C (centres undefined) | 7.2 | 2.1 | 34.8 | 61.8*
O=Cc1cn(CC(=O)N2CCc3ccccc32)c2ccccc12 | / | 1.5 | / | -13.2
SMILES | Yeast life ext | RAM network inh | BB579 growth dn | WT yeast gro inh
O=c1oc2ccc(Cl)cc2cc1-c1nnc(Nc2cccc(C(F)(F)F)c2)s1 | 6.4 | 2.1 | -48.6 | -7.0
COC(=O)/C(=C/c1c[nH]c2ccccc12)[N+](=O)[O-] | 26.2* | -1.1 | -31.7 | 11.2
O=C(COC(=O)CCc1nc2ccccc2s1)NC(=O)NCc1ccco1 | / | 1.7 | / | -11.1
COc1ccc(-c2cc(C(F)(F)F)nc(NCc3cccs3)n2)cc1 | -0.6 | 5.6 | -23.0 | 15.7
COc1ccc(/C=N/NC(=O)c2ccn[nH]2)cc1COc1ccc(F)cc1 | -16.2 | 5.2 | -23.0 | 11.7
CC(C)CNC(=S)Nc1ccc(Oc2ccccc2)cc1 | -0.9 | 2.8 | 11.4 | 62.8*
COc1ccc2c(c1)[nH]c1c(Cl)ncnc12 | -9.5 | -1.9 | 61.2* | -3.4
CC(C)(C)C(=O)CSc1nnc(Nc2ccccc2)s1 | / | 2.6 | / | 3.3
Cc1oncc1-c1csc(-c2ccccc2Cl)n1 | / | 9.5* | / | 14.0
Cc1cc(N/N=C/c2ccc(Cl)cc2Cl)nc(NCc2ccccc2)n1 | -14.1 | -1.4 | 99.4* | 83.0*
CCn1c2ccccc2c2cc(NC(=O)c3cc(OC)cc(OC)c3)ccc21 | -1.1 | 8.6* | -29.8 | 27.2
O=C(O)CC/C(=C\c1ccc(Cl)c([N+](=O)[O-])c1)c1nc2ccccc2s1 | 9.1 | 10.7* | -23.3 | -34.5
OC(CNCCC1C=Nc2ccccc21)Cn1c2ccc(Cl)cc2c2cc(Cl)ccc21 (centres undefined) | -11.6 | 1.6 | 99.2* | 97.5*
CCOc1ccc(N(Cc2ccccc2F)C2=NC3CS(=O)(=O)CC3S2)cc1 (centres undefined) | / | 0.7 | / | 25.4
O=C(Nc1ccc(OCC(F)(F)C(F)F)c(C(F)(F)F)c1)c1ccccc1O | -5.7 | 0.7 | -24.5 | 75.3*
O=[N+]([O-])c1ccc(N/N=C/c2ccc[nH]2)cc1 | -5.9 | 8.9* | 86.7* | 43.8
CC1C(C#N)=C(N)OC2=C1C(=O)CC(c1ccccc1)C2 (centres undefined) | / | 0.1 | / | -0.5
Cc1nnc(SCc2ccccc2)nc1/C=C/NOCc1ccc(Cl)cc1Cl | 11.3 | 8.5* | -13.9 | 5.2
O=S(=O)(Nc1cccc2c1CCCC2)c1ccc(Cl)cc1 | 21.0 | 9.2* | -21.2 | 33.7
O=C(N/N=C/c1ccc[nH]1)c1ccccc1[N+](=O)[O-] | 5.0 | 1.1 | -26.8 | 1.0
CCOC(=O)C1CCCN(S(=O)(=O)c2ccc(S(=O)(=O)N(CC)CC)cc2)C1 (centres undefined) | / | 0.9 | / | 14.9
CC1(C)C2CC=C(/C=N/NC(=S)NCCc3ccccc3)C1C2 (centres undefined) | / | 7.0 | / | 66.2*
COc1ccc(OCC(=O)NNc2c3ccccc3nc3ccccc23)cc1 | -5.5 | 1.8 | -20.3 | 63.8*
CCC(OC(=O)c1nsc(Cl)c1Cl)C(=O)NC(C)(C)C (centres undefined) | / | 0.5 | / | 6.2
O=C(Nc1ccccc1Cl)N1CCN(c2ccc3nnc(-c4ccccc4)n3n2)CC1 | -4.4 | 1.3 | -53.8 | 17.5
SMILES | Yeast life ext | RAM network inh | BB579 growth dn | WT yeast gro inh
Cc1sc(NC(=O)c2ccco2)c(C(c2cccnc2)N2CCN(CCO)CC2)c1C (centres undefined) | / | 2.2 | / | -6.6
CO/N=C/c1ccc(OC)c(Oc2nc(OC)cc(OC)n2)c1 | / | -1.3 | / | 0.7
Cc1n[nH]c(=O)n1-c1cccc(C(F)(F)F)c1 | 74.8* | 2.7 | -10.5 | -2.9
O=C1c2ccccc2C(Nc2ccc(Cl)cn2)N1Cc1ccccc1 (centres undefined) | -3.4 | -1.1 | -15.3 | 71.0*
CCN1CCN(C(=O)C(C)Nc2cc(Cl)c(OC)cc2OC)CC1 (centres undefined) | / | 0.9 | / | -8.4
COc1cc(S(=O)(=O)NCCCN2CCOCC2)ccc1-n1cnnn1 | / | 0.7 | / | -9.1
O=C(COc1ncnc2sccc12)N1CCN(C(=O)c2ccco2)CC1 | / | 0.1 | / | -1.1
